According to ChEMBL document CHEMBL4616650, “Spongian Diterpenoids Derived from the Antarctic Sponge Dendrilla antarctica Are Potent Inhibitors of the Leishmania Parasite” (J Nat Prod, 2020):
pIC50: −log10 of the molar value.

What was measured:
Leishmania donovani = assay: Antileishmanial activity against Leishmania donovani MHOM/SD/75/1246/130 amastigotes infected in mouse J774A.1 cells incubated for 72 hrs by DRAQ5 fluorescent probe based assay; type: functional, organism-based; conditions: MHOM/SD/75/1246/130, J774.A1, 72 h
Summary of the method: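 Axenic amastigotes grown at 37 °C in RPMI 1640 pH 5.5 with HEPES, MES, hemin, xanthine, Tween-80, tryptone-peptone, 20% heat-inactivated FBS. 2000 J774A.1 macrophages per well infected at 10:1 parasites:cells, 24 h, 37 °C, 5% CO2; extracellular parasites washed off. Compounds from 10 μg/mL top, 1:2 serial dilutions, 72 h. Fixed 2% paraformaldehyde, DraQ5 5 μM nuclear stain; high-content imaging counts amastigotes per 500 macrophages; IC50 derived.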

J774.A1 = assay: Cytotoxicity against mouse J774A.1 cells incubated for 72 hrs by CellTiter 96 AQueous One solution cell proliferation assay; type: cell-based; conditions: J774.A1, 72 h
Summary of the method: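 J774A.1 macrophages in RPMI 1640 with 10% heat-inactivated FBS, pH 7.2. Seeded at 50 000 cells per well with six 2-fold dilutions, final 50 to 1.6 μg/mL, 72 h at 37 °C, 5% CO2. MTS reagent added for a further 4 h; absorbance read at 490 nm.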

[1] = Selectivity index, ratio of cytotoxicity against mouse J774A.1 cells to antileishmanial activity against Leishmania donovani MHOM/SD/75/1246/130 amastigotes infected in mouse J774A.1 cells; type: toxicity, cell-based; conditions: read-out: Ratio IC50

SMILES | pIC50 (Leishmania donovani) | pIC50 (J774.A1) | selectivity ratio [1]
CO[C@H]1OC(=O)c2ccc([C@@]3(C)CCCC(C)(C)C3)c([C@@H](C)C(=O)O)c21 | 4.57 | 4.37 | –
CC(=O)O[C@@H]1O[C@H]2OCC3=C(C)[C@@H]([C@@]4(C)CCCC(C)(C)C4)CC[C@@H]1[C@H]32 | 4.95 | 4.13 | –
CO[C@@H]1O[C@H](OC)c2c1ccc([C@@]1(C)CCCC(C)(C)C1)c2[C@@H](C)C(=O)O | 5.19 | < 3.88 | –
CO[C@H]1O[C@@H](OC)c2c1ccc([C@@]1(C)CCCC(C)(C)C1)c2[C@@H](C)C(=O)O [MEMBRANOLIDE D] | 5.18 | 4.02 | –
CO[C@H]1OC(=O)[C@H](C)c2c([C@@]3(C)CCCC(C)(C)C3)ccc(C=O)c21 | < 4.54 | 4.26 | –
COC(=O)[C@H](C)c1c([C@@]2(C)CCCC(C)(C)C2)ccc2c1C(=O)OC2 | 5.01 | 4.11 | –
CO[C@H]1O[C@@H](OC(C)=O)c2ccc([C@@]3(C)CCCC(C)(C)C3)c([C@@H](C)C(=O)O)c21 | 4.92 | 4.20 | –

Now those with a higher pIC50 (Leishmania donovani), led by results:

pIC50 (Leishmania donovani) | SMILES | pIC50 (J774.A1) | selectivity ratio [1]
5.46 | CC(=O)O[C@@H]1O[C@H]2OC(=O)[C@H](C)C3=C([C@@]4(C)CCCC(C)(C)C4)CC[C@@H]1[C@H]32 | < 3.88 | > 38
5.51 | CC(=O)O[C@@H]1O[C@H]2OC(=O)[C@H](C)C3C([C@@]4(C)CCCC(C)(C)C4)=CC=C1C32 (stereo partly specified) | 4.91 | 4
5.54 | CCCCCCCCCCCCCCCCOP(=O)([O-])OCC[N+](C)(C)C [MILTEFOSINE] | < 3.92 | –
5.72 | C[C@H]1C(=O)O[C@@H](O)c2c(C=O)ccc([C@@]3(C)CCCC(C)(C)C3)c21 | < 3.82 | > 100
5.85 | CO[C@H]1O[C@H](OC)c2c1ccc([C@@]1(C)CCCC(C)(C)C1)c2[C@@H](C)C(=O)O | < 3.88 | > 95
6.10 | CO[C@@H]1O[C@@H](OC)c2c1ccc([C@@]1(C)CCCC(C)(C)C1)c2[C@@H](C)C(=O)O [MEMBRANOLIDE C] | < 3.88 | > 166
